# Sampled rows, rich in hits. Any-hit rate of the full collection: about 1.4%.
# Dyrk1A ADPGlo: rat Dyrk1A kinase inhibitors, primary screen, biochemical, single point, plate reader. 0.43% of 310,000 active. inhibition, % at 12.5 µM. ADP-Glo luminescence, NFATc1 peptide. AID 504441, 2011. Dual specificity tyrosine-phosphorylation-regulated kinase 1A (Rattus norvegicus), Q63470; in the data active means inhibition above about 50%;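 further: plate controls were vehicle with enzyme for no effect and no enzyme for full effect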
# CAL PDZ FP-1: CAL PDZ peptide-binding inhibitors, primary screen, biochemical, fluorescence polarization, Cer-tagged CAL PDZ, HTS; Golgi-associated PDZ and coiled-coil motif-containing protein (Homo sapiens), Q9HD26; purified CAL PDZ, TMR-peptide fluorescence polarization, 1 h; 0.02% of 330,000 active; inhibition, % at 20 µM;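 active means highest replicate inhibition of at least 40%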;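 further: plate controls were DMSO neutral control wells for no effect and unlabeled competitor peptide control wells for full effect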
#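 Assay system – tagged CAL PDZ protein CerCALP, purified · Timing – 1 h at RT · Compound – single point, 20 µM · Measured by – fluorescence polarization from S- and P-plane intensities, G-factor corrected · Evaluation – inhibition from polarization loss · Probe or stimulus – TMR reporter peptide T*-PRC34 · Buffer or medium – pH 7.4 phosphate-saline buffer, reducing agent, detergent, IgG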
# CAL PDZ FP-2: untagged CAL PDZ binding inhibitors, primary screen, biochemical, fluorescence polarization, HTS | Golgi-associated PDZ and coiled-coil motif-containing protein (Homo sapiens), Q9HD26 | purified CAL PDZ, TMR-peptide fluorescence polarization, 1 h | inhibition, % at 24.9 µM | 0.92% of 300,000 active;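 active means mean inhibition of at least 30% with at least half of replicates also reaching 30%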;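 further: 0% = DMSO neutral control and 100% = excess unlabeled competitor peptide PRC23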
# ARNT-TACC3 inh: disruptors of ARNT/TACC3 protein interaction, primary screen, biochemical, AlphaScreen, single concentration | AlphaScreen His-ARNT PAS-B/GST-TACC3 binding, luminescence; TACC3 fragment carries E629A point mutation | inhibition, % at 9.99 µM | 0.66% of 390,000 active;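 active means mean inhibition of replicates at least 50% and at least half of replicates each reaching 50%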;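 further: 0% = complete ARNT plus TACC3 wells and 100% = ARNT alone without TACC3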
# Active calls of the source: *; . = no result shown; + = active, no number.
SMILES,Dyrk1A ADPGlo,CAL PDZ FP-1,CAL PDZ FP-2,ARNT-TACC3 inh
O=C(NCC[C@H]1CC[C@@H](NC(=O)C2CCCCC2)[C@@H](CO)O1)Nc1ccc(Cl)cc1,.,.,.,-12.4
C[C@@H]1CN([C@H](C)CO)C(=O)c2cc(-c3ccc(F)cc3)cnc2O[C@H]1CN(C)C(=O)C1CCC1,.,.,.,-6.3
CN(C)C(=O)c1cccc(-c2ccc3c(c2)[C@H]2[C@H](CCN2C(=O)c2ccc4c(c2)OCO4)[C@@H](CO)N3)c1,.,.,.,25.2
Cc1cccc(NC(=O)c2ccccc2SCc2ccc(F)cc2)n1,-0.5,-0.3,59.9*,.
O=C(CNCCc1ccccc1)N1CCc2ccccc2C1,.,-1.2,44.9*,0.9
COc1cc(NC(C)CCCNC(C)C)c2ncccc2c1OC (configuration not stated),11.6,1.1,-0.1,59.4*
COc1cc(C)c(N(C(C)=O)c2ccccc2)c(C)c1,-3.0,-0.3,-1.4,-4.8
O=C(NC1CCCC1)C(c1ccccn1)N(Cc1ccc(F)cc1)C(=O)c1csnn1 (configuration not stated),-2.2,-0.7,51.4*,1.2
O=C(COc1ccc(Cl)cc1)N/N=C/c1cccc2cccnc12,.,0.2,.,9.1
COc1ccccc1Nc1nc(-c2c(C)nc3ncccn23)cs1,40.1,3.0,1.0,45.2*
CCCn1c(SCC(=O)Nc2cc(Cl)ccc2OC)n[nH]c1=O,6.9,0.5,-1.9,-6.5
COc1cc(C=CC(=O)OCC=Cc2ccc3c(c2)OCO3)cc(OC)c1OC,-1.3,0.9,.,.
Cc1cccc(/C=N/NC(=O)CN2CCCCCCC2)c1,1.4,0.0,0.8,-6.3
O=C(Cc1ccc([N+](=O)[O-])cc1)NCc1ccccn1,0.6,-0.6,75.8*,2.3
O=C(Nc1ccc2c(c1)CCC2)c1ncoc1-c1ccccc1F,1.9,-1.2,68.7*,.
CC1CCCC(C)N1/N=C/c1ccc(N(C)C)cc1 (configuration not stated),2.7,35.2,-2.2,7.9
COc1ccc(NC(=O)N[C@H]2CC[C@@H](CCn3cc(-c4ccc(OC)cc4)nn3)O[C@H]2CO)cc1,.,.,.,10.4
Cc1nn(CCOc2cccc(Br)c2)c(C)c1[N+](=O)[O-],.,-1.4,58.7*,-5.5
C[C@H]1CN([C@@H](C)CO)C(=O)c2cc(NC(=O)CCC(F)(F)F)ccc2O[C@H]1CN(C)S(=O)(=O)c1cccs1,.,.,.,-0.8
O=C(N[C@H]1CC[C@@H](CCNC(=O)C2CCOCC2)O[C@@H]1CO)c1ccccn1,.,.,.,-13.5
CCCCOc1ccccc1N1CCN(CCCN2C(=O)C3CCCN3C2=O)CC1 (configuration not stated),10.9,.,32.5*,-6.2
Cc1onc(-c2ccccc2)c1C(=O)NC(=S)NNC(=O)c1ccccc1O,-4.2,0.5,-0.6,58.5*
COc1ccc(C(=O)CCC(C)(C)[N+](=O)[O-])cc1OC,.,-0.2,33.0*,-4.3
Cc1ccc(C(=O)NCC(=O)NCc2cc(=O)n(C)c(=O)n2C)cc1C,1.5,0.0,44.5*,-6.3
CCCCNC(=O)Nc1ccccc1CC,-1.0,3.9,69.1*,-16.3
SMILES,Dyrk1A ADPGlo,CAL PDZ FP-1,CAL PDZ FP-2,ARNT-TACC3 inh
N#CCCN(Cc1cccnc1)C(=S)NC(=O)c1ccccc1,-3.0,-0.5,88.8*,-2.1
O=C(Cn1cncn1)N/N=C/c1ccncc1,.,-0.1,.,-6.5
Oc1ccc2ccccc2c1C=NC12CN3CCN(CN(C3)C1)C2,5.7,-0.4,0.1,67.2*
O=C(C[C@H]1C[C@H]2c3cc(NC(=O)C4CCC4)ccc3O[C@H]2[C@H](CO)O1)NCCN1CCCCC1,.,.,.,1.9
O=C(Nc1ncc2c(n1)-c1ccccc1OC2)c1ccc(F)cc1,.,-1.5,-1.7,-10.5
CC12C(=O)N(Cc3ccco3)C(=O)C1C1c3ccccc3C2c2ccccc21 (configuration not stated),-1.5,.,102.8*,-1.1
CCNC(=S)NNC(=O)c1cccn(Cc2ccc(Cl)cc2)c1=O,5.9,9.1,-5.3,44.2*
CCCC(=O)Nc1ccc(N2CCN(C(=O)CCC)CC2)cc1,3.6,-0.8,39.4*,-1.1
C[C@@H]1CN([C@@H](C)CO)C(=O)c2cccc(NC(=O)Nc3ccccc3)c2O[C@H]1CN(C)C(=O)Nc1ccc2c(c1)OCO2,.,.,.,8.3
COc1cccc2sc(Nc3nc(-c4ccccn4)cs3)nc12,24.1,1.4,-1.7,45.1*
COC(=O)c1ccc(Cn2cc([N+](=O)[O-])cn2)cc1,.,0.7,68.4*,-4.6
Cc1ccc(NC2=C/C(=N/S(=O)(=O)c3cccs3)c3ccccc3C2=O)cc1,-6.3,1.5,-2.1,9.0
Cc1cc(NC(=O)CSc2nnc(-c3ccc(O)cc3)o2)no1,3.1,-2.5,0.1,46.8*
O=C(OCC(=O)N1CCCCCC1)c1ccc[nH]c1=O,-1.4,-1.2,-2.2,-19.1
COc1ccc(NC(=O)N(C)C[C@H]2OCCCC[C@@H](C)Oc3ccc(NC(=O)Cc4ccccc4)cc3C(=O)N([C@@H](C)CO)C[C@H]2C)cc1,.,.,.,5.9
COc1cccc(OCCOc2ccc(/C=C3/SC(=S)NC3=O)cc2)c1,5.0,-6.6,-0.6,-11.1
O=C(N[C@@H]1CC[C@@H](CCNC(=O)c2cnccn2)O[C@@H]1CO)c1ccc2c(c1)OCO2,.,.,.,-3.5
C[C@@H]1CCCCO[C@H](CN(C)Cc2ccc3c(c2)OCO3)[C@H](C)CN([C@@H](C)CO)C(=O)c2cc(NC(=O)Nc3cccc4ccccc34)ccc2O1,.,.,.,8.5
c1cnc2c(c1)ccc1cccnc12,27.5,-1.6,-4.5,64.7*
COC(=O)c1ccc(NC(=O)C2CC3CCC2C3)cc1 (configuration not stated),4.5,-3.1,32.1*,-3.1
CCc1ccc(CNC(=O)C2CCCN(c3nnc(C)c4c(C)n(-c5ccccc5)nc34)C2)cc1 (configuration not stated),0.3,-2.3,63.8*,1.1
Cc1cc(C(=O)NNC(=O)c2cccc(C(F)(F)F)c2)no1,3.9,-0.6,45.0*,-4.5
CCC(=O)Nc1ccc2c(c1)OC[C@H](C)N(C(=O)NC(C)C)C[C@@H](C)[C@H](OC)CN(C)C2=O,.,.,.,0.4
COc1ccccc1CN1[C@H](CO)[C@H]2c3ccccc3N(C(=O)C3CCCCC3)C[C@H]21,.,.,.,-0.1
CC1CCCN(C(=O)Cn2cnc3c2c(=O)n(C)c(=O)n3C)C1 (configuration not stated),.,.,35.9*,-4.4
O=c1ccc2cc3c([nH]c4ccc(Br)cc43)oc-2c1O,70.7*,48.2*,4.5,16.8

# Screens: PubChem, Broad Institute
